Assay outcomes deposited in PubChem by several laboratories.
Only some compounds are listed: those with a hit (about 9.5% of all), similar ones and a draw of the others.
HEK293 NFkB inh: inhibitors of PMA/ionomycin-induced NF-kB reporter, primary screen, antigen receptor NF-kB inhibitor project, cell-based, HEK-293 luciferase reporter, luminescence. HEK-293 NF-kB luciferase reporter. inhibition, % at 3 µM. 62,000 tested, 0.21% active. AID 465, 2006;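 active = inhibition above the mean of all tested compounds plus 3 SD, cut at about 40% in these data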;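 also: 0% = stimulated DMSO wells and 100% = 10 µM reference inhibitor 5653914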
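System: NF-kB luciferase reporter HEK-293 cells | Replication: Single test | Control set: DMSO vs reference inhibitor | Evaluation: % inhibition | Schedule: 1 h pretreatment, 16 h stimulation, 37 °C | Probe or stimulus: PMA with ionomycin | Compound dosing: One dose, 3 µM | Detection: Luciferase luminescence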
Htt clearance: clearance of mutant huntingtin inclusions, primary screen, imaging, HeLa Exon1htt(103Q)mCFP, confocal imaging; aggregate imaging; zero = plate's median compound well; inhibition, % at 1.5 µM; 47,000 tested, 0.42% active;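 active = inhibition of aggregate fluorescence above about 70%, also judged a hit by eye on the cell image, limit read from the data, passing the limit was not always enough; inconclusive = no rule stated for this call; inactive = not judged a hit on image review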;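 also: cells exposed to compound for three days before fixation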
M1 ag: M1 muscarinic receptor agonists, primary screen, CHO-M1 cells, Fluo-4 calcium, agonist mode; 64,000 tested, 3% active; Fluo-4 calcium fluorescence; hits give high values; B-score at 10 µM; AID 626, 2007;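 active = fluorescence rise, raw or as B-score row- and column-corrected plate score, outside the 99.7% band of its plate's samples, either direction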
M1 antagonist: antagonists of rat M1 muscarinic receptor. Muscarinic acetylcholine receptor M1 (Rattus norvegicus), P08482. CHO-M1 cells, Fluo-4 calcium, ACh EC80 antagonist mode; hits give low values. B-score at 10 µM. 64,000 tested, 3.4% active;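 active = calcium fluorescence response, raw or row-and-column corrected B-score, differing from the plate sample mean either way at a set confidence level, mostly lower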
Jurkat viability: cytotoxicity toward Jurkat T cells, primary screen, cytotoxicity control, cell-based, Jurkat E6.1, 60K MLSMR library; Jurkat E6.1 viability, ATP luminescence, 48 h; inhibition, % at 4 µM; 56,000 tested, 1.2% active; AID 463, 2006;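 active = inhibition above the mean inhibition of all tested compounds plus 3 SD, cut at about 28% in these data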
D1 mod: D1 CRE-luciferase signal change, two-sided – cell-based, HEK293 D1, dopamine EC30, D1 allosteric modulator project, primary screen. D(1A) dopamine receptor (Homo sapiens), P21728. dopamine EC30 potentiation; actives deviate in either direction. B-score at 10 µM. 58,000 tested, 5.9% active;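 active = luminescence count or its row- and column-corrected plate score outside the 99.7% band of the plate's sample wells, on either side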
Target sequence (P21728 whole entry, looked up): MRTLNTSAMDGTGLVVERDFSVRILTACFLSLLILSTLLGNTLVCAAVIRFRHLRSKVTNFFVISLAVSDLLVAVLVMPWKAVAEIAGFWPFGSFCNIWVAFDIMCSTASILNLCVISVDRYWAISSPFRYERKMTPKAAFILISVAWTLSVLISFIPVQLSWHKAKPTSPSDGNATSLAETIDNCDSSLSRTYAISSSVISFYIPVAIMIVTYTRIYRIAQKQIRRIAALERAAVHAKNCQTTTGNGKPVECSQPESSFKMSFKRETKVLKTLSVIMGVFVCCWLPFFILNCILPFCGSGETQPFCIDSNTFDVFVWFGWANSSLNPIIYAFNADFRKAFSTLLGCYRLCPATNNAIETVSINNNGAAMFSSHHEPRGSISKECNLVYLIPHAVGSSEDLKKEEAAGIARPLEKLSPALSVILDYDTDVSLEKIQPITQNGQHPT
M1 antag conf: rat M1 muscarinic receptor antagonists, confirmation, CHO cells, Fluo-4 calcium, duplicate; AID 677, 2007; shares compounds with M1 antagonist; 1,700 tested, 43% active; calcium response (max-min fluorescence) at 10 µM; ACh EC80 antagonism; hits give low values;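 active = calcium response below the same-plate mean of wells given acetylcholine alone at its 80%-effect dose, minus 3 SD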;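 also: raw fluorescence intensity difference in arbitrary instrument units and not normalized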
mGluR4 antag: human mGluR4 response to M1 antagonist hits, M1 allosteric modulator project, cell-based, antagonist mode, secondary assay 1; AID 678, 2007; CHO-mGluR4 calcium flux, Fluo-4 fluorescence, glutamate EC80; hits give low values; 1,700 tested, 0.9% active; shares compounds with M1 antagonist; fluorescence response (max-min) at 10 µM;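 active = fluorescence response below the plate's average for near-maximal glutamate wells, less 3 SD of those wells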;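 also: raw unnormalized fluorescence span taken in the window right after glutamate addition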
* = called active by the depositor; ? = inconclusive; nt = not tested or not shown.

SMILES	HEK293 NFkB inh	Htt clearance	M1 ag	M1 antagonist	Jurkat viability	D1 mod	M1 antag conf	mGluR4 antag
COc1ccc2cc(C(=O)c3ccccc3)c(=O)oc2c1	nt	-7	nt	nt	nt	nt	nt	nt
CCC1Oc2ccccc2N(CC(=O)NCCN2CCc3ccccc3C2)C1=O (stereo unspecified)	2	47	-1.4	-1.7*	-3	-0.38	583*	198
CC(C)(C)NC(=O)Cn1c(=O)oc2cc(S(=O)(=O)N3CCc4ccccc43)ccc21	21	10	-0.089	-2.4*	8	-0.71	588	245
CCN(CC)CCCn1c(C)cc2c(c1=O)C(c1cccc(Cl)c1)C(C#N)=C(N)O2 (stereo unspecified)	nt	-10	-0.55	-4.9*	nt	-1.6	644	227
CC(C(=O)c1ccccc1)n1cnc2ccccc2c1=O (stereo unspecified)	0	-24	-0.26	-10*	-6	0.075	608	209
CC(=O)Nc1ccc(C(=O)N2CCCC2)cc1	nt	-9	nt	nt	nt	nt	nt	nt
COc1ccc(C(=O)Nn2c(SCC(=O)NCC3CCCO3)nc3ccccc3c2=O)cc1 (stereo unspecified)	21	-3	-0.79	-6.9*	8	-5.4*	575	229
Cc1ccc(S(=O)(=O)NCCC(=O)NCc2ccc3c(c2)OCO3)cc1C	4	-16	-0.49	-0.61	2	1.3	nt	nt
CN(C(=O)CSc1nc2ccccc2n1CCc1ccccc1)C1CCS(=O)(=O)C1 (stereo unspecified)	9	nt	1.4	-10*	13	-0.66	449	203
CCCNC(=O)C1CCN(S(=O)(=O)c2ccc(Br)cc2)CC1	6	-7	-0.84	-1.3	4	0.28	nt	nt
Clc1ccc(Cn2ncc3c(N4CCCCC4)ncnc32)cc1	-2	19	0.68	-0.19	0	0.12	nt	nt
CC(C)CC(c1nnnn1C(C)(C)C)N1CCN(C2CCCC2)CC1 (stereo unspecified)	0	-67	0.17	-4.4*	-7	-0.74	477	212
Brc1ccc(-c2cnc3n2CCCC3)cc1	nt	nt	-0.54	-3*	nt	nt	288*	240
Cc1onc(-c2c(F)cccc2Cl)c1C(=O)N1CCc2ccccc2C1	-4	6	0.36	-3.2*	-4	-3.5*	517	233
OC(C#CCN1CCCC1)c1ccccc1 (stereo unspecified)	-2	18	0.051	-3*	14	nt	462	199
CCCC(C)NC(=O)c1cc(Cl)ccc1OC (stereo unspecified)	nt	6	nt	nt	nt	nt	nt	nt
CC1CCN(Cc2ccc(NC(=O)C3CCN(c4nnc(-n5cccc5)s4)CC3)cc2)CC1	11	nt	-0.72	-13*	7	-2.2	15*	220
COCCn1c(SCC(=O)Nc2cccc(C(=O)OC)c2)nc2ccccc2c1=O	12	16	-0.14	0.82	1	1.5	nt	nt
CC(O)CNC(=O)C1CCN(Cc2ccc(OCc3ccccc3)cc2)CC1 (stereo unspecified)	-16	-4	-0.39	-4.8*	-3	-2	572	232
Cc1ccc(C2CC(=O)Nc3cc4c(cc32)OCO4)o1 (stereo unspecified)	nt	2	nt	nt	nt	nt	nt	nt
CCOC(=O)C1=C(C)NC(=O)NC1c1ccc(N(CC)CC)cc1 (stereo unspecified)	7	?	0.83	-3.1*	-11	1.2	391*	274
Cc1nn2cc(-c3ccccc3)nc2[nH]c1=O	nt	23	nt	nt	nt	nt	nt	nt
CC(C)c1cc(C(F)(F)F)n2nc(C(=O)Nc3ccc4c(c3)OCO4)cc2n1	-12	-43	-1.5	-0.59	-2	0.33	nt	nt
CCOC(=O)N1CCC(NC(=O)c2sc3nc4n(c(=O)c3c2C)CCCC4)CC1	12	nt	0.58	-2.6*	nt	0.45	612	279
COc1cccc(C2CC(C(F)(F)F)n3ncc(C(=O)NCC4CCCO4)c3N2)c1 (stereo unspecified)	-7	nt	-0.12	0.22	-2	1.2	nt	nt
SMILES	HEK293 NFkB inh	Htt clearance	M1 ag	M1 antagonist	Jurkat viability	D1 mod	M1 antag conf	mGluR4 antag
CCCCn1c(SCC(=O)Nc2nnc(CC)s2)nc2ccccc2c1=O	14	nt	-0.71	-7.8*	1	0.27	602	230
CC(C)[N+](C)(CCOC(=O)C1c2ccccc2Oc2ccccc21)C(C)C	nt	nt	0.77	-16*	nt	0.12	19*	233
CCOC(=O)c1ccc(-n2[nH]c(-c3ccccc3)cc2=O)cc1	8	nt	-0.027	-17*	nt	-2	691	190
Cc1ccc(Cl)cc1N1CCN(CC(=O)Nc2ccc3[nH]c(=O)[nH]c3c2)CC1	14	2	-1.3	0.26	8	1	nt	nt
CCn1c(=N)n(CC(=O)c2ccco2)c2ccccc21	-3	-26	-0.088	-4*	10	-1	471	223
CCCc1[nH]c(=O)c(C#N)c2c1COC(C)(C)C2	nt	-4	nt	nt	nt	nt	nt	nt
COc1ccc(OC)c(NC(=O)C2C3CCC(O3)C2C(=O)O)c1 (stereo unspecified)	12	nt	-0.14	-0.079	1	-1.2	nt	nt
CCOc1ccc(N2C(=O)CC(n3ccc(C)n3)C2=O)cc1 (stereo unspecified)	nt	-5	nt	nt	nt	nt	nt	nt
Cc1cccc(C)c1NC(=O)C1(N(Cc2ccco2)C(=O)CC2NC(=O)NC2=O)CCCC1 (stereo unspecified)	nt	-112	nt	nt	nt	nt	nt	nt
COc1ccccc1C(=O)Nn1c(C2CCC2)nc2ccccc2c1=O	9	-1	0.71	-3.3*	-2	-0.29	519	180
CCOC(=O)c1oc2ccc3c(c2c1C)C(=O)CC1(CCN(C(=O)OCC)CC1)O3	17	nt	2.3	-0.55	2	nt	nt	nt
CCOC(=O)N1CCC2(CC1)CC(=O)c1c(ccc3oc(C(=O)O)c(C)c13)O2	12	nt	0.044	-3.3*	-9	0.38	668	242
Cc1cc(N2CCCN(C)CC2)nc2cc(Cl)ccc12	4	nt	-1.3	-3.7*	6	nt	378*	259
Cc1cccc(Cn2c(Sc3nc(C)cs3)nc3c2c(=O)[nH]c(=O)n3C)c1	14	31	-0.64	-7.1*	1	2	524*	276
CC1CCc2cc(F)ccc2N1C(=O)CSc1nnc(-c2cccs2)n1C (stereo unspecified)	1	nt	-0.57	-6.1*	-2	-0.016	545	181
CC(=O)c1ccccc1OCCCN1CCCCC1	13	nt	0.13	-2.3*	4	-4.4*	356*	225
